Test results from ChEMBL document CHEMBL5107946, “SF5- and SCF3-substituted tetrahydroquinoline compounds as potent bactericidal agents against multidrug-resistant persister Gram-positive bacteria” (RSC Med Chem, 2021).
Values after ≈ are worked out from the molar mass of the structure shown. Active and inactive are the calls of the source.

Assays:
Staphylococcus aureus [1] = experiment: Antibacterial activity against Staphylococcus aureus ATCC 25923 assessed as bacterial growth inhibition at 16 ug/ml incubated for 18 to 20 hrs by CLSI based broth microdilution assay; format: functional, organism-based; details: dose 16.0 µg/ml, time 18-20 hrs
How it was run: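 Single-concentration screen at 16 μg mL−1 final. Overnight TSB culture was diluted 1:1000 in cation-adjusted MHB and grown to early exponential phase. 1 mL of culture was added to compound in glass tubes and incubated overnight at 37 °C. OD600 was read and normalized to the DMSO control after subtracting medium-only OD.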

Staphylococcus aureus [2] = experiment: Antibacterial activity against Staphylococcus aureus ATCC 25923 assessed as bacterial growth inhibition incubated for 18 to 20 hrs by CLSI based broth microdilution assay; format: functional; details: time 18-20 hrs
How it was run: (§1)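 CLSI broth microdilution; compounds and control antibiotics made up at 10 mg mL−1 in DMSO (stock), serially diluted 1:2 across the plate. Inoculum adjusted to 0.5 McFarland, then diluted 1:100 into wells. Plates incubated static at 37 °C for 18–20 h before MIC read.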

Enterococcus faecalis [3] = experiment: Bactericidal activity against vancomycin-resistant Enterococcus faecalis ATCC 51575 assessed as reduction in colony forming unit incubated for 20 hrs; format: functional
How it was run: (§2)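 Follows the broth microdilution MIC plate. 4 μL taken from each well without growth, spotted in duplicate on tryptic soy agar and incubated static at 37 °C for 20 h. MBC taken as the concentration giving 99.9% reduction in CFU.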

Staphylococcus aureus [4] = experiment: Bactericidal activity against methicillin-resistant Staphylococcus aureus USA300 assessed as reduction in colony forming unit incubated for 20 hrs; format: functional; how it was run: as §2
Enterococcus faecalis [5] = experiment: Bactericidal activity against Enterococcus faecalis ATCC 29212 assessed as reduction in colony forming unit incubated for 20 hrs; format: functional; how it was run: as §2
Staphylococcus aureus [6] = experiment: Bactericidal activity against Staphylococcus aureus ATCC 25923 assessed as reduction in colony forming unit incubated for 20 hrs; format: functional; how it was run: as §2
Staphylococcus aureus [7] = experiment: Bactericidal activity against methicillin-resistant Staphylococcus aureus ATCC 33592 assessed as reduction in colony forming unit incubated for 20 hrs; format: functional; how it was run: as §2
Enterococcus faecium [8] = experiment: Bactericidal activity against vancomycin-resistant Enterococcus faecium ATCC 700221 assessed as reduction in colony forming unit incubated for 20 hrs; details: ATCC 700221, 20 h
Listeria monocytogenes = experiment: Antibacterial activity against Listeria monocytogenes ATCC 19115 assessed as bacterial growth inhibition incubated for 18 to 20 hrs by CLSI based broth microdilution assay; format: functional; details: time 18-20 hrs
How it was run: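 MIC by CLSI broth microdilution. Compounds were made as 10 mg mL−1 DMSO stocks and serially diluted 1:2. Inoculum was set to 0.5 McFarland and diluted 1:100 into the wells. Plates were incubated static at 37 °C for 18–20 h before reading the MIC.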

Enterococcus faecium [9] = experiment: Antibacterial activity against vancomycin-resistant Enterococcus faecium ATCC 700221 assessed as bacterial growth inhibition incubated for 18 to 20 hrs by CLSI based broth microdilution assay
Enterococcus faecalis [10] = experiment: Antibacterial activity against Enterococcus faecalis ATCC 29212 assessed as bacterial growth inhibition incubated for 18 to 20 hrs by CLSI based broth microdilution assay; format: functional; details: time 18-20 hrs; how it was run: as §1
Staphylococcus aureus [11] = experiment: Antibacterial activity against methicillin-resistant Staphylococcus aureus ATCC 33592 assessed as bacterial growth inhibition incubated for 18 to 20 hrs by CLSI based broth microdilution assay; format: functional; details: time 18-20 hrs; how it was run: as §1
Staphylococcus aureus [12] = experiment: Antibacterial activity against methicillin-resistant Staphylococcus aureus USA300 assessed as bacterial growth inhibition incubated for 18 to 20 hrs by CLSI based broth microdilution assay; format: functional; details: time 18-20 hrs; how it was run: as §1
Enterococcus faecalis [13] = experiment: Antibacterial activity against vancomycin-resistant Enterococcus faecalis ATCC 51575 assessed as bacterial growth inhibition incubated for 18 to 20 hrs by CLSI based broth microdilution assay; format: functional; details: time 18-20 hrs; how it was run: as §1
Staphylococcus aureus [14] = experiment: Antibacterial activity against methicillin-resistant Staphylococcus aureus ATCC 33592 assessed as fold increase in MIC incubated for 30 days by resistance development based broth microdilution assay; format: functional; details: time 30 day
How it was run: (§3)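 Multi-step resistance selection over 30 days. MIC determined first. Each day, 5 μL from the turbid well just below the MIC was diluted 1:1000 in CA-MHB and used as inoculum for the next broth microdilution MIC. Resistance defined as a rise of more than four-fold over the starting MIC.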

Staphylococcus aureus [15] = experiment: Antibacterial activity against methicillin-resistant Staphylococcus aureus USA300 assessed as fold increase in MIC incubated for 30 days by resistance development based broth microdilution assay; format: functional; details: time 30 day; how it was run: as §3
Staphylococcus aureus [16] = experiment: Antibacterial activity against methicillin-resistant Staphylococcus aureus ST239 (ARLG 1663) assessed as bacterial growth inhibition incubated for 18 to 20 hrs by CLSI based broth microdilution assay; format: functional; details: time 18-20 hrs; how it was run: as §1
Staphylococcus aureus [17] = experiment: Antibacterial activity against methicillin-resistant Staphylococcus aureus ST1312 (ARLG 1649) assessed as bacterial growth inhibition incubated for 18 to 20 hrs by CLSI based broth microdilution assay; format: functional; details: time 18-20 hrs; how it was run: as §1
Staphylococcus aureus [18] = experiment: Antibacterial activity against methicillin-resistant Staphylococcus aureus ST239 (ARLG 1644) assessed as bacterial growth inhibition incubated for 18 to 20 hrs by CLSI based broth microdilution assay; format: functional; details: time 18-20 hrs; how it was run: as §1
Staphylococcus aureus [19] = experiment: Antibacterial activity against methicillin-resistant Staphylococcus aureus ST239 (ARLG 1665) assessed as bacterial growth inhibition incubated for 18 to 20 hrs by CLSI based broth microdilution assay; format: functional; details: time 18-20 hrs; how it was run: as §1
Cell membrane [20] = experiment: Induction of cell membrane disruption in persister Staphylococcus aureus ATCC 25923 at 32 ug/ml incubated for 6 hrs by scanning electron microscopy; details: dose 32.0 µg/ml
Cell membrane [21] = experiment: Induction of cell membrane permeability in Staphylococcus aureus ATCC 25923 at 4 ug/ml by DiOC2 dye based flow cytometry assay; details: dose 4.0 µg/ml
How it was run: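 Flow cytometry on S. aureus ATCC 25923 grown in TSB to exponential phase (OD600 0.2–0.3), then treated. Cells were washed twice in PBS and resuspended in buffer. To-PRO 3 iodide (red) and DiOC2 (green) were added and samples analysed immediately. The red/green ratio was used as the permeabilization readout, with bithionol 4 μg mL−1 as positive control.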

Structure (SMILES)	Activity (Staphylococcus aureus [1])	MIC (Staphylococcus aureus [2])	MIC (Listeria monocytogenes)	MIC (Enterococcus faecium [9])	MIC (Enterococcus faecalis [10])	MIC (Enterococcus faecalis [13])	other results
FS(F)(F)(F)(F)c1ccc2c(c1)[C@H]1[C@@H]3CC[C@@H](C3)[C@H]1[C@H](c1c[nH]cn1)N2	Active	8 µg/mL (≈ 20.4 µM)					
CC(=O)NC[C@H]1CN(c2ccc(N3CCOCC3)c(F)c2)C(=O)O1 [LINEZOLID]			2 µg/mL (≈ 5.93 µM)				MBC (Enterococcus faecalis [3]): > 128 µg/mL; MBC (Staphylococcus aureus [4]): 64 µg/mL (≈ 190 µM); MBC (Enterococcus faecalis [5]): 64 µg/mL (≈ 190 µM); MBC (Staphylococcus aureus [6]): 64 µg/mL (≈ 190 µM); MBC (Staphylococcus aureus [7]): 64 µg/mL (≈ 190 µM); MBC (Enterococcus faecium [8]): > 128 µg/mL
FC(F)(F)Sc1ccc2c(c1)[C@H]1[C@@H]3CC[C@@H](C3)[C@H]1[C@H](c1c[nH]nc1C(F)(F)F)N2	Active	4 µg/mL (≈ 9.23 µM)	4 µg/mL (≈ 9.23 µM)	4 µg/mL (≈ 9.23 µM)	8 µg/mL (≈ 18.5 µM)	8 µg/mL (≈ 18.5 µM)	MIC (Staphylococcus aureus [11]): 2 µg/mL (≈ 4.61 µM); MIC (Staphylococcus aureus [12]): 4 µg/mL (≈ 9.23 µM)
O=C(O)c1ccc([C@@H]2Nc3ccc(S(F)(F)(F)(F)F)cc3[C@H]3[C@@H]4CC[C@@H](C4)[C@H]32)cc1	Active	4 µg/mL (≈ 8.98 µM)	4 µg/mL (≈ 8.98 µM)	4 µg/mL (≈ 8.98 µM)	4 µg/mL (≈ 8.98 µM)	4 µg/mL (≈ 8.98 µM)	MIC (Staphylococcus aureus [11]): 4 µg/mL (≈ 8.98 µM); MIC (Staphylococcus aureus [12]): 16 µg/mL (≈ 35.9 µM)
C/C(=C\C(=O)OCCCCCCCCC(=O)O)C[C@@H]1OC[C@H](C[C@@H]2O[C@H]2[C@@H](C)[C@H](C)O)[C@@H](O)[C@H]1O [MUPIROCIN]							fold change (FC) (Staphylococcus aureus [14]): >250
O=C(O)c1cn(C2CC2)c2cc(N3CCNCC3)c(F)cc2c1=O [CIPROFLOXACIN]							fold change (FC) (Staphylococcus aureus [15]): 16; fold change (FC) (Staphylococcus aureus [14]): 64
FC(F)(F)c1ccc2c(c1)N[C@@H](c1c[nH]nc1C(F)(F)F)[C@@H]1[C@H]3CC[C@H](C3)[C@H]21	Active	4 µg/mL (≈ 9.97 µM)	8 µg/mL (≈ 19.9 µM)	8 µg/mL (≈ 19.9 µM)	8 µg/mL (≈ 19.9 µM)	8 µg/mL (≈ 19.9 µM)	MIC (Staphylococcus aureus [11]): 8 µg/mL (≈ 19.9 µM); MIC (Staphylococcus aureus [12]): 8 µg/mL (≈ 19.9 µM)
FC(F)Oc1ccc2c(c1)[C@H]1[C@@H]3CC[C@@H](C3)[C@H]1[C@H](c1c[nH]nc1C(F)(F)F)N2	Active						
FC(F)(F)c1n[nH]cc1-c1nc2ccc(S(F)(F)(F)(F)F)cc2c2c1[C@H]1CC[C@@H]2C1	Active	4 µg/mL (≈ 8.78 µM)	8 µg/mL (≈ 17.6 µM)	8 µg/mL (≈ 17.6 µM)	8 µg/mL (≈ 17.6 µM)	8 µg/mL (≈ 17.6 µM)	MIC (Staphylococcus aureus [11]): 8 µg/mL (≈ 17.6 µM); MIC (Staphylococcus aureus [12]): 8 µg/mL (≈ 17.6 µM)
Fc1ccc2c(c1)[C@H]1[C@@H]3CC[C@@H](C3)[C@H]1[C@H](c1c[nH]nc1C(F)(F)F)N2	Active						
FS(F)(F)(F)(F)c1ccc2c(c1)[C@H]1[C@@H]3CC[C@@H](C3)[C@H]1[C@H](c1cn[nH]c1)N2	Active	16 µg/mL (≈ 40.9 µM)					
CN[C@H](CC(C)C)C(=O)N[C@H]1C(=O)N[C@@H](CC(N)=O)C(=O)N[C@H]2C(=O)N[C@H]3C(=O)N[C@H](C(=O)N[C@H](C(=O)O)c4cc(O)cc(O)c4-c4cc3ccc4O)[C@H](O)c3ccc(c(Cl)c3)Oc3cc2cc(c3O[C@@H]2O[C@H](CO)[C@@H](O)[C@H](O)[C@H]2O[C@H]2C[C@](C)(N)[C@H](O)[C@H](C)O2)Oc2ccc(cc2Cl)[C@H]1O [VANCOMYCIN]			1 µg/mL (≈ 0.69 µM)	> 128 µg/mL	2 µg/mL (≈ 1.38 µM)	> 128 µg/mL	MBC (Enterococcus faecalis [3]): > 128 µg/mL; MBC (Staphylococcus aureus [4]): 2 µg/mL (≈ 1.38 µM); MBC (Enterococcus faecalis [5]): 2 µg/mL (≈ 1.38 µM); MBC (Staphylococcus aureus [6]): 2 µg/mL (≈ 1.38 µM); MBC (Staphylococcus aureus [7]): 2 µg/mL (≈ 1.38 µM); MBC (Enterococcus faecium [8]): > 128 µg/mL
FC(F)(F)Oc1ccc2c(c1)[C@H]1[C@@H]3CC[C@@H](C3)[C@H]1[C@H](c1c[nH]nc1C(F)(F)F)N2	Active	4 µg/mL (≈ 9.58 µM)	4 µg/mL (≈ 9.58 µM)	4 µg/mL (≈ 9.58 µM)	8 µg/mL (≈ 19.2 µM)	8 µg/mL (≈ 19.2 µM)	MIC (Staphylococcus aureus [11]): 4 µg/mL (≈ 9.58 µM); MIC (Staphylococcus aureus [12]): 8 µg/mL (≈ 19.2 µM)
Cc1onc(-c2ccccc2)c1C(=O)N[C@@H]1C(=O)N2[C@@H]1SC(C)(C)[C@@H]2C(=O)O [OXACILLIN]							MIC (Staphylococcus aureus [16]): 256 µg/mL (≈ 638 µM); MIC (Staphylococcus aureus [17]): 256 µg/mL (≈ 638 µM); MIC (Staphylococcus aureus [18]): 512 µg/mL (≈ 1280 µM); MIC (Staphylococcus aureus [19]): 512 µg/mL (≈ 1280 µM)
FC(F)(F)c1n[nH]cc1[C@@H]1Nc2ccccc2[C@H]2[C@@H]3CC[C@@H](C3)[C@H]21	Active						
CC(C)Oc1ccc2c(c1)[C@H]1[C@@H]3CC[C@@H](C3)[C@H]1[C@H](c1c[nH]nc1C(F)(F)F)N2	Active						
Oc1c(Cl)cc(Cl)cc1Sc1cc(Cl)cc(Cl)c1O							Activity (Cell membrane [20]): Active; Activity (Cell membrane [21]): Active
